The list is not random: actives were taken first. Their share in the collection is about 1.9%.
beta cell repl: MIN6 beta-cell proliferation induction. AID 2380. 330,000 compounds, 0.29% hits. MIN6 cells proliferation, ATPlite luminescence, 48 h; cells starved in 0.2% serum; 100% = growth in 10% serum. proliferation, % at 10 µM;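 active = compounds whose signal lies at least 3.5 SD above the mean of all wells on their plate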
Rce1 inhib: yeast Ras-converting enzyme inhibition; Q03530; yeast membranes, quenched prenylated peptide cleavage fluorescence; 290,000 compounds, 0.27% hits; calls only;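 active = fall in fluorescence gain of 50% or more versus controls, with final raw signal at or below 3038400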
Target sequence (Q03530 whole entry, looked up): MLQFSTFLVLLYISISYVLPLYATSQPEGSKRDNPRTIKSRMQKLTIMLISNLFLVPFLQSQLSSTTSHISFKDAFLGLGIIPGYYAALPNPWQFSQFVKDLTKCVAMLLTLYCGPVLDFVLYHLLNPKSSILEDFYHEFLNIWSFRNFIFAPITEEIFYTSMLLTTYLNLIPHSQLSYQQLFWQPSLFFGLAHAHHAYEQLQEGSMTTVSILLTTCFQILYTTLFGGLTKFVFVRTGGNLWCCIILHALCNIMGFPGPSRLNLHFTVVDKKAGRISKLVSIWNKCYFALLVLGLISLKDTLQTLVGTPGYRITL
UCH37 DUB inh: blocks the human deubiquitinase UCH37; 330,000 compounds, 0.33% hits; inhibition, % (concentration not given with the values); Q9Y5K5; purified proteasome/UCH37, Ub-AMC cleavage fluorescence;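 active = mean inhibition over replicate wells above about 20%, limit read from the data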
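Schedule: 30 min plus 25 min, room temperature / Material: human UCH37 within purified proteasomes / Technique: AMC fluorescence intensity at 355/460 nm / Buffer or medium: pH 7.4 Tris-HCl (50 mM) with ovalbumin, ATP-MgCl2, DTT / Controls: wells without proteasome as full block, compound-free enzyme plus substrate as uninhibited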
CR mimetic SO: yeast age-related superoxide inhibition as caloric restriction mimetic; S. cerevisiae aged cells, superoxide DHE fluorescence; hits give low values; superoxide response (% of plate mean), % at 10 µM; 330,000 compounds, 0.18% hits;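 active = superoxide response under a set limit, about three screen SD below normal, cut at about 65% in these data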;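 note: yeast aged for seven days with compound at 30 °C before DHE staining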
PG9 Ab binder: PG9 antibody binding by small molecule; TR-FRET gp120-PG9 antibody binding; inhibition, % at 6.7 µM; 360,000 compounds, 0.43% hits; AID 624416; in the data active = inhibition above about 8.5%
NR1D1 modulator: modulates human Rev-erb alpha binding to DNA; Rev-erbα–FITC-DNA binding, fluorescence polarization, 90 min; activity, % at 10 µM; 370,000 compounds, 0.79% hits; AID 1259318;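 active = activity above about 14%, limit read from the data; passing the limit was not always enough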
NR1D1 mod conf: Rev-erb alpha (human) modulation, hit confirmation; shares compounds with NR1D1 modulator; Rev-erb alpha FITC-DNA binding, fluorescence polarization, 90 min; activation, % at 25 µM; 3,000 compounds, 61% hits; AID 1259319;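 active = activation at or above a set limit, or at least 3 SD above the negative control mean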
RORg DNA counter: counter-screen for Rev-erb alpha modulators: RORgamma DNA binding. shares compounds with NR1D1 modulator. purified RORgamma protein-FITC-DNA binding, fluorescence polarization. IC50, µM. 910 compounds, 8% hits;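 active = Compounds whose fitted half-maximal concentration for disrupting protein-DNA binding is below 10 micromolar; the record names Rev-erb in its text, so the target is in doubt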
Numbers stand for hits; i = inactive; nt = not tested or not shown.

SMILES	beta cell repl	Rce1 inhib	UCH37 DUB inh	CR mimetic SO	PG9 Ab binder	NR1D1 modulator	NR1D1 mod conf	others
O=C1CS/C(=N/N=Cc2ccccc2OS(=O)(=O)c2ccccc2)N1	nt	nt	i	nt	nt	nt	nt
O=C(CSc1nnc2c(n1)[nH]c1ccc(S(=O)(=O)N3CCOCC3)cc12)Nc1ccc(F)c(F)c1	i	i	i	i	i	44.6	i
COc1cc(SC)ccc1C(=O)Nc1ccc(Cl)cn1	i	nt	i	i	i	18	34	RORg DNA counter=i
CCOC(=O)C1CCCN(C2=NC(=O)/C(=C/c3ccc(N(C)C)cc3)S2)C1 (stereo not given)	i	i	i	i	i	27	i
O=c1sc(N2CCN(c3ccccc3F)CC2)nc2ccsc12	i	i	i	i	i	24	14
Cc1ccc2cc(-c3noc(C4CCCCC4)n3)c(=O)[nH]c2c1	i	i	i	i	i	41.4	33.9	RORg DNA counter=i
COC(=O)c1ccc2nc(-c3ccc(F)cc3)c(Cc3ccccc3C(F)(F)F)n2c1	nt	nt	nt	nt	i	20.7	i
CCOC(=O)C1=C(C)N=c2sc(=Cc3ccccc3)c(=O)n2C1c1ccc(OC)c(OC)c1 (stereo not given)	nt	nt	i	nt	nt	nt	nt
CC(=NNC(=O)c1ccoc1C)c1cccc2ccccc12	nt	nt	i	nt	nt	nt	nt
CC(C)(CSc1nncn1N=Cc1ccco1)NS(=O)(=O)c1ccc(Cl)cc1	nt	nt	i	nt	nt	nt	nt
N#Cc1c(-c2ccccc2)nc(SCC(=O)NC2CCCCC2)[nH]c1=O	i	i	i	i	i	i	nt
CC(C)CCNc1nnnc2c1sc1nc(N3CCOCC3)c3c(c12)CC(C)(C)SC3	i	i	i	i	i	21.4	i
COc1ccc(C=NN=Cc2ccc(OC)c(O)c2)cc1O	nt	nt	i	nt	nt	nt	nt
O=C(Nc1ccc2c(c1)C(=O)NC2=O)c1ccc2ncsc2c1	i	nt	nt	i	i	56.8	53.5	RORg DNA counter=6.01
CCOC(=O)c1nnn2c1nc(Nc1cccc(C(F)(F)F)c1)c1ccccc12	i	i	i	i	i	49	38	RORg DNA counter=i
COc1ccc(-c2nnc3ccc(SCC(=O)N4CCCC4)nn23)cc1	i	i	i	i	i	i	nt
Cc1cc(NN=Cc2ccccc2[N+](=O)[O-])nc(-n2nc(C)cc2C)n1	nt	nt	i	nt	nt	nt	nt
Cc1ccc(NC(=O)c2cccc(Cl)c2)nc1	i	nt	i	i	i	i	nt
CCCc1cc(=O)[nH]c(SCC(=O)N(CCC#N)c2ccc3c(c2)OCCO3)n1	i	nt	i	nt	i	i	nt
Cc1noc(C)c1C=NNc1ccccn1	nt	nt	i	nt	nt	nt	nt
C(=NNc1nc(-c2ccccc2)cs1)c1ccco1	nt	nt	i	nt	nt	nt	nt
COC(=O)Oc1ccc(C=NNC(=O)CSCc2ccc(Cl)cc2)cc1OC	nt	nt	i	nt	nt	nt	nt
CN1CCCN(C(=O)c2ccc(Br)s2)CC1	i	i	i	i	i	i	nt
COC(=O)c1ccccc1NC(=O)COC(=O)c1ccccc1N=Nc1ccc(N(C)C)cc1	i	i	i	i	i	26.1	29.3
C=CCn1c(=C2C(=O)NN=C2C)sc(=C2Sc3ccccc3N2CC)c1=O	nt	nt	i	nt	nt	nt	nt
SMILES	beta cell repl	Rce1 inhib	UCH37 DUB inh	CR mimetic SO	PG9 Ab binder	NR1D1 modulator	NR1D1 mod conf	others
NC(=O)[C@@H]1CC2(CC(c3cccc(NC(=O)COc4ccc(Cl)cc4)c3)=NO2)CN1C(=O)COc1ccc(Cl)cc1 (stereo not given in full)	i	i	i	i	i	i	nt
Cc1cccc(N(C(=O)c2snc(C(N)=O)c2N)C(C(=O)NCC2CCCO2)c2ccc(N(C)C)cc2)c1 (stereo not given)	i	i	i	i	i	46.1	i
CCOc1ccc(NC(=O)c2ccc(NC(=O)c3cn4c5c(c(N6CCN(C)CC6)c(F)cc5c3=O)OCC4C)cc2)cc1 (stereo not given)	i	i	i	i	i	70.2	40.6
COC(=O)c1c(C)[nH]c(C(=O)/C=C/c2ccc(C)cc2)c1C	i	i	i	i	i	26.3	i
CC(=O)c1cc2c(cc1NC(=O)c1ccc(C)cc1)OCCO2	i	nt	nt	i	i	28	i
Cc1cc(NC(=O)C(C)Sc2nc(-c3cccs3)nc3ccccc23)no1 (stereo not given)	i	nt	i	nt	i	41.8	i
COc1ccc(O)c(C=NNC(=O)CCC(=O)Nc2cccc(C)c2)c1	nt	nt	i	nt	nt	nt	nt
O=C(Cc1ccc(F)cc1)NN=Cc1ccc(-c2ccc(Cl)c(C(=O)O)c2)o1	nt	nt	i	nt	nt	nt	nt

Screening data (PubChem)
